# An excerpt weighted towards active compounds, which were near 2.1% of everything screened.
# BaF3 tox: counter-screen for JAK2V617F inhibitors: parental Ba/F3 viability inhibitors | AID 1486 | CellTiter-Glo ATP luminescence | inhibition, % at 5.6 µM | hit rate 1.1% among 220,000;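 active = inhibition above a per-campaign cutoff, the mean inhibition of all tested compounds plus 3 SD, cut at about 27% in these data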;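 note: 0% = DMSO wells and 100% = JAK Inhibitor I control wells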
# IEC-6 tox-1: IEC-6 cytotoxicity, counter-screen for KLF5 inhibitors. luminescence viability. hit rate 0.78% among 290,000. inhibition, % at 5 µM; in the data active = inhibition above about 22%;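 note: 0% = plate median of test compound wells and 100% = cytotoxic reference compound wells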
# bCat nuc transl: alters nuclear translocation of beta-catenin in HeLa cells; immunofluorescence imaging; nuclear translocation activity, % at 5 µM; hit rate 0.3% among 190,000;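 active = nuclear translocation activity above 50% at 5 µM, with a well cell count of 50 or more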;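 note: per-cell ratio of nuclear to cytoplasmic median beta-catenin stain intensity; plate controls were DMSO negative control for no effect and GSK-3 inhibitor IX positive control for full effect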
#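 Test system: HeLa cells, endogenous beta-catenin; Compound: single 5 µM dose plus 0.02–20 µM confirmation series; Times: compound exposure 24 h at 37°C; Signal: fluorescence imaging of beta-catenin antibody stain plus DAPI; Read-out: % activation, nuclear-to-cytoplasmic median beta-catenin signal ratio per cell.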
# KLF5 inh: kruppel-like factor 5 inhibition. DLD-1 KLF5 promoter-luciferase reporter, luminescence. inhibition, % at 5 µM. hit rate 0.23% among 290,000;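 active = inhibition above a per-plate limit of that plate's mean compound inhibition plus 3 SD, cut at about 60% in these data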;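 note: 0% = DMSO wells and 100% = LY294002 at 200 µM; higher means less KLF5 promoter-driven luciferase light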
# MT stabilizer: microtubule stabilization, imaging screen; HeLa tubulin immunostaining HCS, 24 h; share of cells brighter than vehicle mean+2SD; % tubulin-high responders, % at 10 µM; hit rate 0.83% among 200,000; AID 2205;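 active = plate Z-score above 3 for both tubulin-high and condensed-nucleus cell shares, with cell loss under 80%, at 10 µM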;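 note: anti alpha tubulin signal scored within the nucleus-defined area of each cell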
# Ba/F3 V617F tox: loss of viability in JAK2V617F-driven Ba/F3 cells | Ba/F3 EpoR-JAK2V617F viability, ATP luminescence | inhibition, % at 5.6 µM | hit rate 1.1% among 220,000 | AID 1446;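 active = inhibition above the campaign mean plus 3 SD over all tested compounds, cut at about 24% in these data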;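 note: cytokine-independent growth of Ba/F3 cells driven by EpoR plus mutant JAK2; 0% = DMSO-treated cells and 100% = JAK inhibitor I control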
# KLF5 inh confirm: confirmation of KLF5 inhibitors; shares compounds with KLF5 inh; DLD-1 KLF5 promoter firefly luciferase reporter, luminescence; hit rate 79% among 610; inhibition, % at 4 µM;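 active = inhibition above a set limit taken from the earlier primary screen, cut at about 63% in these data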;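 note: 0% = DMSO wells and 100% = LY294002 at 200 µM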
# IEC-6 tox-2: kills rat IEC-6 cells in KLF5 counter-screen; shares compounds with KLF5 inh; IEC-6 rat intestinal cells, viability luminescence; hit rate 56% among 610; inhibition, % at 4 µM; in the data active = inhibition above about 23%;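 note: cells exposed to compounds for 48 hours before viability read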
# An asterisk follows results filed as active; x = not tested or not shown.
SMILES,BaF3 tox,IEC-6 tox-1,bCat nuc transl,KLF5 inh,MT stabilizer,Ba/F3 V617F tox,KLF5 inh confirm,IEC-6 tox-2
O=C(NCCc1ccccc1)c1ccc2c(c1)OCCCO2,x,2,x,100*,x,x,109*,15
COc1ccc(/C=C/C(=O)Nc2ccc(OC)nc2)cc1,1,-6,-4,-7,5,2,x,x
O=C(N/N=C/c1ccc2c(c1)OCO2)c1ccc2ccccc2n1,1,2,2,-16,4,-4,x,x
COc1cccc(/C=N/Nc2ccc(C(=O)O)cc2)c1O,3,-5,-1,100*,2,1,111*,-7
CC1(C)CC(=O)C(C(=S)Nc2ccc(F)cc2)=C(NCCN2CCOCC2)C1,6,-2,-1,-10,4,2,x,x
O=C(NCCc1ccccc1)c1ccc2c(c1)OCCO2,x,2,x,97*,x,x,95*,-4
C[n+]1cnc(-c2ccccc2)cc1-c1ccccc1,2,3,x,-28,1,-1,x,x
Cc1ccc(NC(=O)c2cc3ccccc3oc2=O)cc1S(=O)(=O)N(C)C,5,4,-3,76*,3,2,87*,-7
CC(C)N1CCc2c(sc(NC(=O)c3nc4ccccc4s3)c2C(N)=O)C1,4,9,-3,-3,3,4,x,x
Cc1ccc(-c2c(C(=O)O)c3ccccc3[nH]c2=O)cc1,x,-3,x,-34,x,x,x,x
COc1ccc(/C=N/NC(=O)CCn2c3ccccc3c3ccccc32)cc1O,71*,10,53*,74*,18*,78*,79*,12
COc1cc2c(cc1OC)C(c1cccs1)N(C(=O)C(C)C)CC2 (configuration not stated),6,-1,-1,-1,6,-2,x,x
N/N=C(\c1ccccc1)C12CN3CN(CN(C3)C1)C2,0,-4,-1,-19,2,-4,x,x
Cc1ccccc1NC(=S)N(CCCN1CCCCC1)Cc1ccco1,5,-3,-1,13,2,0,x,x
CSc1nc(N(C)NC(=O)c2ccc(F)cc2)c2ccccc2n1,73*,78*,3,79*,33*,72*,78*,61*
Cc1ccc(NC(=O)n2ncc3c(C)cccc32)cc1F,x,6,x,83*,x,x,85*,5
COc1cccc(/C=N/Nc2ncccc2[N+](=O)[O-])c1OC,14,12,1,81*,x,17,30,23*
CCOc1ccccc1NC(=O)c1ccc(C(=O)Nc2ccccc2OCC)nc1,x,-4,x,5,x,x,x,x
Cc1nc(NC(=O)/C=C/c2ccc(C(C)(C)C)cc2)sc1C(=O)N(C)C,1,-2,-2,-9,3,-3,x,x
N/C(=N\OC(=O)c1ccc2ccccc2c1)c1ccccn1,9,3,-1,86*,4,3,-17,3
CC(=O)Oc1ccc(C(=O)Nc2ccc(S(=O)(=O)NCC3CCCO3)cc2)cc1 (configuration not stated),x,2,x,-22,x,x,x,x
O=C(N/N=C/c1c(O)ccc2ccccc12)c1ccc(Br)o1,x,12,x,68*,x,x,86*,8
COC(=O)c1ccc2nc(Nc3nc4ccc(F)cc4s3)sc2c1,2,0,1,94*,2,-2,101*,16
O=[N+]([O-])c1ccccc1OCC(O)CN1CCN(CC(O)COc2ccccc2[N+](=O)[O-])CC1 (configuration not stated),x,0,x,-19,x,x,x,x
Cc1ccc(NC2=C(Cl)C(=O)c3ccccc3C2=O)cc1,4,2,-2,-9,7,3,x,x
SMILES,BaF3 tox,IEC-6 tox-1,bCat nuc transl,KLF5 inh,MT stabilizer,Ba/F3 V617F tox,KLF5 inh confirm,IEC-6 tox-2
CC(C)NC(=O)C1(c2ccccc2)CC1(Cl)Cl (configuration not stated),-1,-2,-4,7,2,-1,x,x
CCOc1ccc2c(c1)sc(N)[n+]2Cc1cc(C)cc2cccnc12,80*,76*,152*,76*,14*,86*,73*,67*
CCCOc1ccc(C(=O)Nc2nc(C)c(Cc3ccc4c(c3)OCO4)s2)cc1,3,5,2,-11,13,2,x,x
Cc1ccc(-c2nc3ccc(Cl)cc3n2OC(C)C(=O)O)cc1 (configuration not stated),13,4,0,66*,2,9,-17,9
O=C(CSCC(=O)Nc1ccccc1)N/N=C/c1c(O)ccc2ccccc12,3,-2,7,68*,2,2,79*,0
CN(C(=O)COC(=O)/C=C/c1cccc([N+](=O)[O-])c1)C1CCS(=O)(=O)C1 (configuration not stated),0,-5,-3,83*,x,-3,97*,-3
Cc1ccc(-n2c(-c3ccc(Br)cc3)c[n+]3c2CCc2ccc4cccnc4c2-3)cc1,91*,56*,0,69*,5,97*,111*,50*
COc1ccccc1OCC(=O)N/N=C/c1c(O)ccc2ccccc12,x,4,x,67*,x,x,58,-6
COc1ccc(C(=O)NN(C)c2nc(C(F)(F)F)nc3ccccc23)cc1,95*,96*,158*,82*,8,96*,96*,81*
N#Cc1ccc(C(=O)CN2CCN(c3ccccc3)CC2)cc1,x,2,x,5,x,x,x,x
CCN(CC)S(=O)(=O)c1ccc(N/N=C/c2cc(OC)ccc2O)nc1,54*,16,-3,68*,1,82*,74*,4
CCOc1ccc(/C=C(/NC(=O)c2ccc(Cl)cc2)C(=O)O)cc1OCC,-1,4,1,10,x,-4,x,x
CC(NC(=O)c1cc([N+](=O)[O-])cc([N+](=O)[O-])c1)C1CC2CCC1C2 (configuration not stated),x,1,x,-13,x,x,x,x
COc1ccccc1NS(=O)(=O)c1cc(NC(=O)CCC2CCCC2)ccc1N1CCOCC1,13,-18,9,-9,4,7,x,x
CC(C)(C)c1ccc(OCCNC(=S)NC(=O)c2cccnc2)cc1,5,-2,-4,-13,3,-1,x,x
CCOC(=O)CSc1n[nH]c(NC(=O)CC)n1,4,12,0,-7,5,3,x,x
CC1=Nc2cc(C(=O)NCc3ccco3)ccc2Sc2ccc(C)cc21,80*,80*,73*,68*,4,84*,83*,62*
CN(C)c1ccc(NC(=O)c2cn(-c3ccccc3)nc2-c2cccs2)cc1,8,3,x,-50,2,3,x,x
O=Cc1ccc2ccc3cccnc3c2n1,x,2,x,78*,x,x,-4,-5
CC(C)(C)c1ccc(/C=N/Nc2ccc(C(=O)O)cc2)cc1,1,24*,-1,66*,3,6,94*,34*
COc1cc(C(=O)N/N=C(\C)Cc2ccccc2)cc(OC)c1OC,80*,84*,-1,76*,3,86*,-13,0
CCCn1c(C)cs/c1=N\C(=S)Nc1ccccc1,4,8,-2,118*,3,5,-18,5
COc1ccc(/C=C/C(=O)OCC(=O)Nc2ccc(Cl)cn2)cc1,8,-3,-3,6,3,2,x,x
O=C1CCCCC1Sc1nnc(-c2ccc3c(c2)OCO3)o1 (configuration not stated),8,6,0,66*,4,5,40,-2

# High-throughput results from PubChem BioAssay.
